Reference: PubChem BioAssay AID624466 (The Scripps Research Institute Molecular Screening Center, 2012)
The campaign covered roughly 360,000 compounds. About 5,400 (1.5%) were called active. This is one part of a sample in which actives are shown more often than they occur.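 Rule for the calls: active = inhibition above a per-plate cutoff, the mean inhibition of test compounds on that plate plus 3 SD (cut at about 49% in these data); inactive = the rest.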

target: Trace amine-associated receptor 1 (Homo sapiens) (UniProt Q96RJ0); assay: blockers of beta-PEA-driven TAAR1 calcium signal – Fluo-8 calcium fluorescence, CHO RD-HGA16 cells, primary screen (AID 624466); details: CHO RD-HGA16 TAAR1, Fluo-8 calcium fluorescence, antagonist; at 3 µM; active compounds read high;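 note: 0% = DMSO plus EC80 beta-PEA response and 100% = DMSO alone without agonist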
Sequence (Q96RJ0 whole entry, looked up): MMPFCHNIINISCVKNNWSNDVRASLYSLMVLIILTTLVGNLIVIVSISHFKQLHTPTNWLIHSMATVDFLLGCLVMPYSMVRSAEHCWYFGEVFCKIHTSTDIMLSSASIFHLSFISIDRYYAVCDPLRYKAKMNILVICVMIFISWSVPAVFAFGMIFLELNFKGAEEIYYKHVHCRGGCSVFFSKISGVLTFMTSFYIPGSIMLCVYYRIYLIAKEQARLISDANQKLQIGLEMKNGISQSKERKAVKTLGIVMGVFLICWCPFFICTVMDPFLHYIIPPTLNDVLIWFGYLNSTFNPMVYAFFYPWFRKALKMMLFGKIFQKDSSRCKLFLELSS
Method in brief: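 Assay system: RD-HGA16 CHO cells with stable hTAAR1 and Gα16 / Reagent: EC80 β-phenethylamine stimulus / Doses: 3 µM, single point / Timing: dye loading 75 min at 37 °C, then 30 min room temperature / Measured by: Fluo-8 intracellular calcium dye fluorescence, real-time kinetic reads / Controls: vehicle wells and EC80 agonist wells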

inhibition, inactive:
CN1C(=O)CN2CCc3ccccc3C2c2cc(Cl)ccc21 (configuration not stated) -4.12%
COc1cccc(-c2cnc3c(NC(C)=O)cc(-c4cccc(NC(C)=O)c4)cn23)c1 33.8%
Cc1ncc([N+](=O)[O-])n1CCOC(=O)c1ccc(Br)cc1 11.2%
C[N+](C)(C)CCNC(=O)c1c[nH]c2ccccc12 -17.1%
CN=C1SC(CC(=O)Nc2ccc(C(=O)O)cc2)C(=O)N1C (configuration not stated) -12.5%
CCc1ccc(S(=O)(=O)Nc2cc3c(cc2N2CCCCC2)n(C)c(=O)c(=O)n3C)cc1 -20.8%
CN(C)c1ccc(C=NCCc2ccc(S(N)(=O)=O)cc2)cc1 -1.3%
O=C(CCc1ccccc1)NNC(=O)COc1ccc(Cl)cc1 -2.05%
O=C(NCCN1CCOCC1)c1cc(Sc2cccc(Cl)c2)nc2ccccc12 -6.08%
COc1cccc(N2CCN(C(=O)Nc3ccc4c(c3)NC(=O)CO4)CC2)c1 11.5%
CC(=O)Nc1ccc(NC(=O)C2CCCN(S(=O)(=O)c3ccc(Cl)cc3)C2)cc1 (configuration not stated) 9.58%
CCS(=O)(=O)Nc1ccc(C2=NN(C(C)=O)C(c3cccs3)C2)cc1 (configuration not stated) 6.89%
O=C(NNC(=S)NCc1ccccc1)c1ccc(OC(F)F)cc1 -12.5%
O=C(NCCC1=CCCCC1)c1ccc(-n2cncn2)cc1 -0.95%
COc1ccc(C(C(=O)Nc2c(C)cccc2C)N2CCN(c3ccc(C)cc3)CC2)cc1 (configuration not stated) -16.4%
Cn1c(=O)n(C)c(=O)n(CC(=O)N2CCCCC2)c1=O -10.7%
Cc1cc(C)cc(N(CC(=O)NCC2CCCO2)S(=O)(=O)c2c(C)noc2C)c1 (configuration not stated) -14.5%
Cn1cnc2c1c(=O)n(Cc1c(Cl)cccc1Cl)c(=O)n2C -4.09%
O=C(COc1ccc(Cl)cc1)Nc1ccccc1CO 4.17%
O=C(N[C@H](Cc1ccccc1)C(=O)N1CCCN(Cc2cccs2)CC1)[C@H]1O[C@@H](n2ccc(=O)[nH]c2=O)[C@H](O)[C@@H]1O -9.92%
Cc1cc(/C=N/NC(N)=O)c(C)n1C1CCCCC1 -23.7%
COC(=O)Nc1nc2ccc(C(=O)C3CC3)cc2[nH]1 -3.23%
CCCCCCCCN1C(=O)[C@H](CC(=O)NCc2cccc3ccccc23)C[C@@]2(C(=O)OC)CCCCC=C12 2.1%
COc1cc(NC(=O)COc2ccccc2Cl)ccc1NC(=O)C(C)C -12.5%
CCC(C(=O)NC(C)(C)C)n1c(-c2ccccc2)nc2ccccc21 (configuration not stated) -9.33%
COCCNC(=O)C1C(=O)Nc2ccccc2C(=O)N1c1ccc2c(c1)OCCO2 (configuration not stated) -30.9%
COc1cccc(N2CCN(C(=O)C3CCCN(S(=O)(=O)c4cnc[nH]4)C3)CC2)c1 (configuration not stated) -6.44%
COc1ccc(CNC(=O)COC(=O)c2c(C)nn(-c3ccccc3)c2C)cc1OC -1.94%
Cn1c(=O)c2c(ncn2CC(=O)N/N=C/c2cn[nH]c2-c2ccc(F)cc2)n(C)c1=O 2.24%
Cc1cccc(C)c1NC(=O)N1CC=C(n2c(=O)[nH]c3ccccc32)CC1 17.3%
CCOC(=O)N1CCC(=NNC(N)=O)CC1 5.25%
O=C(c1ccco1)N1CCN(C(=O)C2CCCN(S(=O)(=O)c3cccc4nsnc34)C2)CC1 (configuration not stated) 8.68%
COc1ccc(CCNc2nc(C)cc(C)n2)cc1OC -1.79%
NCCCNC(=S)NCCCN(Cc1ccc(Cl)cc1)c1ccc(Br)cn1 0.12%
O=C(NCc1ccc(F)cc1F)[C@@H]1CCCN1C(=O)[C@@H]1CCCN1C(=O)c1cccc(Cl)c1 -26.2%
CN(CCO)C(=O)c1nc[nH]c1C(=O)N(C)Cc1ccccc1 -10.4%
CCOC(=O)C1=C(c2ccccc2)O/C(=C(/C(=O)OC)C(F)(F)F)S1 -4.35%
CCN(CC)C(=O)CCC(=O)Nc1ccc(C(=O)OC)cc1 -5.5%
NC(=O)C1CCN(C(=O)c2ccc(F)c(S(=O)(=O)N3CCOCC3)c2)CC1 6.75%
Nc1nc2c(Br)ccc(Br)c2cc1C(=O)NCCc1ccccc1 -14%
Cc1cccn2cc(-c3cccc(S(=O)(=O)N4CCCCC4)c3)nc12 -29.1%
NC(=O)C1CCN(C(=O)c2cn(-c3ccccc3)nc2-c2cccnc2)CC1 -9.79%
O=C(Nc1ccccc1)C1CC(=O)n2c(nc3ccccc32)N1 (configuration not stated) -8.36%
COC(=O)[C@@]1(Cc2ccc(F)cc2)[C@H]2c3cc(C(=O)N4CCCC4)n(Cc4ccc(OC(F)(F)F)cc4)c3C[C@H]2CN1C(=O)c1ccccc1 -23%
CCOC(=O)[C@]12CCCC=C1N(Cc1ccc3c(c1)OCO3)C(=O)[C@H](CC(=O)NCc1cccs1)C2 -12.1%
CC(=O)C1=CCC(c2ccccc2)N(S(=O)(=O)c2ccc(C)cc2)C1 (configuration not stated) -17.1%
COc1ccc(S(=O)(=O)Nc2ccc3c(c2)C(=O)N([C@H](C)CO)C[C@H](C)[C@@H](CN(C)C)OCCCC[C@H](C)O3)cc1 -3.5%
CCOC(=O)Cn1c2c(n(-c3ccc(F)cc3)c1=O)C=C(c1ccccc1)[C@@H](C)C(C(=O)N(C)C1CCCCC1)=C2 -25%
CCCCCCCCN1C(=O)[C@H](CC(=O)NCC23CC4CC(CC(C4)C2)C3)C[C@@]2(C(=O)OC)CCCCC=C12 -15.3%
Cc1nn2c(NCCN(C)C)c3c(nc2c1-c1ccccc1)CCC3 -32.4%
CC(=O)C12CC(C)=C(C)CC1CC1C3CCC4=CC(=O)CCC4(C)C3CCC12C (configuration not stated) -34.7%
O=C(N[C@H]1CC[C@H](CC(=O)N2CCCCC2)O[C@@H]1CO)c1cccc(F)c1 4.76%
CCN(CC)CCN(C)C(c1ccnc2ccccc12)c1nnnn1-c1ccc2c(c1)OCCO2 (configuration not stated) 4.47%
CCN1CCN(c2nc(Nc3cc(OC)ccc3OC)nc(Nc3cc(OC)ccc3OC)n2)CC1 -14.1%
O=C(Nc1cccc(F)c1)c1coc(=O)c(Br)c1 -5.62%
COc1ccc(CNC(=O)C2(CC3CC(c4ccccc4)=NO3)CCN(C(=O)c3cccc(O)c3)CC2)cc1 (configuration not stated) 33.5%
Cc1cccc2[nH]c(CN(C)C(=O)C3CCC(=O)N(CCc4ccccc4)C3)nc12 (configuration not stated) -20.8%
CCOc1ccc(N(CC(=O)OC)S(=O)(=O)c2c(C)noc2C)cc1 1.95%
Cc1cc(Nc2ccc(Br)cc2F)n2ncnc2n1 -22.8%
CC(C)(C)NC(=O)CN(C(=O)c1csnn1)c1ccccc1-c1ccccc1 5.99%
CSc1ccccc1C(=O)OCC(=O)N1CCN(C(C)=O)CC1 -1.96%
Oc1ccccc1C=NC1CCCCC1N=Cc1ccccc1O (configuration not stated) 0.73%
CC(C)(C)C(=O)c1c(N)[nH]c(C(=O)c2ccccc2)c1-c1ccc(F)cc1 2.74%
O=S1(=O)CC(N2CCN(Cc3ccccc3F)CC2)CN1Cc1cn(Cc2ccccc2)nn1 (configuration not stated) -11.1%
O=S1(=O)CC(N2CCN(CCO)CC2)CN1Cc1cn(Cc2ccc(Cl)cc2)nn1 (configuration not stated) -8.26%
Cc1ccc(S(=O)(=O)CC(=O)NC(C)c2ccccc2)cc1 (configuration not stated) -14.5%
C=CCN=C1NC(c2cccc(C(F)(F)F)c2)C(C(=O)OC)=C(C)N1C (configuration not stated) 5.15%
Cc1ccc(S(=O)(=O)N(CC(=O)NCc2ccco2)c2ccccc2C)cc1 5.84%
COC(=O)C1=C(C)NC(=S)NC1c1ccc(OC)cc1 (configuration not stated) -22.6%
N#Cc1ccc(C(c2nnnn2CCc2ccccc2)N2CCCCCC2)cc1 (configuration not stated) 19.8%
O=c1[nH]c(-c2ccccc2)cn1C1CCN(Cc2ccc(-c3nc4ccc(F)cc4nc3-c3ccccc3)cc2)CC1 9.33%

inhibition, active:
O=C(Nc1cccc(NC(=O)N2CCN(c3ccccc3)CC2)c1)N1CCN(c2ccccc2)CC1 53.4%
CC(C)Oc1cc(F)ccc1-c1cc(C(=O)Nc2ccc(F)cc2)[nH]n1 68.5%
COc1ccc(C2CC(=O)Oc3ccc(C(C)(C)C)cc32)cc1 (configuration not stated) 52.5%
CSCCC(NC(=O)COc1ccccc1)C(=O)OCC(=O)c1cc2ccccc2o1 (configuration not stated) 50%
S=C(Nc1ccc(Br)cc1)NC1CCN(Cc2ccccc2)CC1 51.4%
CN(c1ccccc1)S(=O)(=O)c1cc(C(=O)Nc2nc3ccccc3[nH]2)ccc1Cl 59%
CCC(C(=O)Nc1ccc(C(C)C)cc1)c1ccccc1 (configuration not stated) 83.9%
CC(C)N(Cc1ccccc1)C(=O)COC(=O)c1ccccc1SCC(=O)N1CCCC1 64%
CCCCn1c(SCc2ncc(-c3ccccc3)o2)nc2cc(S(N)(=O)=O)ccc21 63.4%
O=C(/C=C/c1ccco1)Nc1ccc(Oc2ccccc2)cc1 52.3%
CCNS(=O)(=O)c1ccc(CCC(=O)N2CCN(c3cc(Cl)ccc3C)CC2)cc1 65.9%
Cn1c2ccccc2c(=O)c2c(=O)n(Cc3ccco3)c(COc3ccccc3)nc21 62.5%
COc1ccc(CNC(=O)COc2ccccc2C(=O)c2cnn(-c3ccccc3)c2)cc1OC 54%
Nc1nnc(SCC(=O)Nc2ccc3nc(SCC(=O)Nc4ccccc4)sc3c2)s1 48.9%
CCOc1cc(N2CCOCC2)c(OCC)cc1NC(=O)COc1cccc2cccnc12 56.4%
Cc1cc(OCc2ccc(C(=O)Nc3ccc(C(=O)O)cc3)o2)ccc1Cl 50.2%
